Laboratory results reported in the M2OR odorant receptor database.

Legend:
Conditions in all cases: stereoisomer not certain
OR11H1 (Homo sapiens) = OR11H1 (Homo sapiens) (UniProt Q8NG94)
Method in brief: (§1)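 Each receptor–molecule pair is labelled responsive or non-responsive (inactive) according to whether the original authors judged the measured signal statistically different from baseline. The data were taken from the main text and supplementary material of published papers and checked for typos and inconsistencies. Assay methods differed by source, with transient luciferase assays in mammalian cell lines being common.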

OR11H12 (Homo sapiens) = OR11H12 (Homo sapiens) (UniProt B2RN74)
Method in brief: as §1

OR11H2 (Homo sapiens) = OR11H2 (Homo sapiens) (UniProt Q8NH07)
Method in brief: as §1

OR11H4 (Homo sapiens) = OR11H4 (Homo sapiens) (UniProt Q8NGC9)
Method in brief: as §1

OR11H6 (Homo sapiens) = OR11H6 (Homo sapiens) (UniProt Q8NGC7)
Method in brief: as §1

OR11H7 (Homo sapiens) = OR11H7 (Homo sapiens) (UniProt Q8NGC8)
Method in brief: as §1

OR11L1 (Homo sapiens) = OR11L1 (Homo sapiens) (UniProt Q8NGX0)
Method in brief: as §1

OR12D1 (Homo sapiens) = OR12D1 (Homo sapiens) (UniProt P0DN82)
Method in brief: as §1

OR12D2 (Homo sapiens) = OR12D2 (Homo sapiens) (UniProt P58182)
Method in brief: as §1

OR12D3 (Homo sapiens) = OR12D3 (Homo sapiens) (UniProt Q9UGF7)
Method in brief: as §1

Measured: odorant receptor agonist call;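 also: active if original authors judged signal statistically different from baseline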

OR11H4 (Homo sapiens), sequence (Q8NGC9 whole entry): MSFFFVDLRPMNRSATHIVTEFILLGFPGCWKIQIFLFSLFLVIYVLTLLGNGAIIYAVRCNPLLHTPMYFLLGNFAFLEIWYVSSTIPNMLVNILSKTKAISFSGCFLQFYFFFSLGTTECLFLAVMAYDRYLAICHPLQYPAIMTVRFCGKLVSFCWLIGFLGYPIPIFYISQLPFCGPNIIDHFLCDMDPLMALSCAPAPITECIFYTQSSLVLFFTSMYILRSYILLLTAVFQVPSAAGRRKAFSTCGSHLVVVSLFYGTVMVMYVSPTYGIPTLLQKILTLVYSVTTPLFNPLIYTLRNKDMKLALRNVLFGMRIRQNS
OR11H6 (Homo sapiens), sequence (Q8NGC7 whole entry): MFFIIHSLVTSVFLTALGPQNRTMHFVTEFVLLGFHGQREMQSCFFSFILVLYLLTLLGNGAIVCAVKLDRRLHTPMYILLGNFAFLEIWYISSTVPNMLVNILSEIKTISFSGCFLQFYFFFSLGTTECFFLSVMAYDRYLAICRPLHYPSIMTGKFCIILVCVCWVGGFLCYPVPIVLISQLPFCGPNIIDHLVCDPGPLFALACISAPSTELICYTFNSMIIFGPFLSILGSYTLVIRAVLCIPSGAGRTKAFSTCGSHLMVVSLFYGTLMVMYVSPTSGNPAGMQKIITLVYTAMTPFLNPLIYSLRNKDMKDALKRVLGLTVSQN
OR11H1 (Homo sapiens), sequence (Q8NG94 whole entry): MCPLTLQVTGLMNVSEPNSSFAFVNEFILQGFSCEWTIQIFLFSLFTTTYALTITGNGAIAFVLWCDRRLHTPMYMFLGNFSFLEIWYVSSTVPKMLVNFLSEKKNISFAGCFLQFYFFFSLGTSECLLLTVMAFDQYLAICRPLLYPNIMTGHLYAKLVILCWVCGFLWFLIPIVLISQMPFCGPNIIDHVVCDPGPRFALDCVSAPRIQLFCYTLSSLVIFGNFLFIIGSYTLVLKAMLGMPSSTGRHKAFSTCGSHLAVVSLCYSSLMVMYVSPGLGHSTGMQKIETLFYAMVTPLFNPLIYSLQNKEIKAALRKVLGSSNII
OR11H2 (Homo sapiens), sequence (Q8NH07 whole entry): as the sequence (Q8NG94 whole entry) above, with Q7H, T49I, M181K, R199L, M240V, S269P counted along it
OR12D3 (Homo sapiens), sequence (Q9UGF7 whole entry): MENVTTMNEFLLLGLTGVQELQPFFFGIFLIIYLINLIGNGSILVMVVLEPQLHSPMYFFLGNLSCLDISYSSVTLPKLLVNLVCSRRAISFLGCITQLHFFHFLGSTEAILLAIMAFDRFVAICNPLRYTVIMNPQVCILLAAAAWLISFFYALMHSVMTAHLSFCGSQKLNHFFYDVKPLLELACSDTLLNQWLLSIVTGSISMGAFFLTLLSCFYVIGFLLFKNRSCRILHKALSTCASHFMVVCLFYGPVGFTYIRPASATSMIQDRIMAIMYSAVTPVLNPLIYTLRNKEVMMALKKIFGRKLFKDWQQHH
OR11L1 (Homo sapiens), sequence (Q8NGX0 whole entry): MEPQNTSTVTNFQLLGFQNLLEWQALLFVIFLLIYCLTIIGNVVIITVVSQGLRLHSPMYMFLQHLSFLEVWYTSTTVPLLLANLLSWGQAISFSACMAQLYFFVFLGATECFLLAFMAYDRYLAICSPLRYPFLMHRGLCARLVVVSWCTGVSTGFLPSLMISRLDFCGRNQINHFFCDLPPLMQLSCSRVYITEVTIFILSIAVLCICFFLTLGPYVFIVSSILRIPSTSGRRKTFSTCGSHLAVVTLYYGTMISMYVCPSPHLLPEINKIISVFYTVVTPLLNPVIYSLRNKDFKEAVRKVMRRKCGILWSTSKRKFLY
OR11H12 (Homo sapiens), sequence (B2RN74 whole entry): as the sequence (Q8NG94 whole entry) above, with S33T, R68W, Y156C, M240V counted along it
OR12D2 (Homo sapiens), sequence (P58182 whole entry): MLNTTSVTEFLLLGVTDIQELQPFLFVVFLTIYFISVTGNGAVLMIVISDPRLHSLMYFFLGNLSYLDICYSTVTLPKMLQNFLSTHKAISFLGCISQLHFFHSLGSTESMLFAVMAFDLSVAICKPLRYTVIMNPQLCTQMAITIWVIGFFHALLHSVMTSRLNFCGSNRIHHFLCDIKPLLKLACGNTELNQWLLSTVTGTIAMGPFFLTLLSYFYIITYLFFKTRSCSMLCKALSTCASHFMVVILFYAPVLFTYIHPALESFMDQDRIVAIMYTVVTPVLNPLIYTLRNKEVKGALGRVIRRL
OR11H7 (Homo sapiens), sequence (Q8NGC8 whole entry): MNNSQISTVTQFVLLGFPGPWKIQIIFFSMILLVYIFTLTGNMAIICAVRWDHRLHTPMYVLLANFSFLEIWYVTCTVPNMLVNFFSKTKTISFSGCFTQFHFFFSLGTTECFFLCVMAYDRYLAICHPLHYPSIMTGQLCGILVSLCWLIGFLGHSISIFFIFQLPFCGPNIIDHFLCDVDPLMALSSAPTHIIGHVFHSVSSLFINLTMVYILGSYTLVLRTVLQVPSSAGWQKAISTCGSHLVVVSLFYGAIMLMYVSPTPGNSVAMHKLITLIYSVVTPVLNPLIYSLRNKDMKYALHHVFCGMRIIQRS
OR12D1 (Homo sapiens), sequence (P0DN82 as listed by the source): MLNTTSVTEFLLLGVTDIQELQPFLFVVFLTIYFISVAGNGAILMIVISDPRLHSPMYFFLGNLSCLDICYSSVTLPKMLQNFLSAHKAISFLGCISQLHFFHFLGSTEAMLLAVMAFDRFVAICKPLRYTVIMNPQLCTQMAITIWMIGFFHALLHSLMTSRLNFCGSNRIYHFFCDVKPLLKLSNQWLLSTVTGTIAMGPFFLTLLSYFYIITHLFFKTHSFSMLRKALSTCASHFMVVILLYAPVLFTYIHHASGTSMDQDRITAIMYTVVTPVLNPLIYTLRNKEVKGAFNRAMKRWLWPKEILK

Cc1c([N+](=O)[O-])c(C)c([N+](=O)[O-])c(C(C)(C)C)c1[N+](=O)[O-]
inactive: all assays above

C=CCOC(=O)Cc1ccccc1
not listed: OR11H7 (Homo sapiens) | OR12D1 (Homo sapiens)
inactive: all other assays above
